Reference: article PMC4073670 (Nature, 2011)
Values joined by “and” are separate entries in the source; they are usually repeats but may differ in a detail not shown here. Equal values may be shown once. Square brackets hold non-standard residues; d marks the D form. Ends that are not written are not given here.

Tests used:
K19 fibers = assay: Nanogold binding to K19 fibers, electron microscopy blind counting; parameters: species or system human; conditions: z-test versus unconjugated nanogold
Outline: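 Cys-Gly3-extended test D-peptide or scrambled control (60 nmol) was conjugated to 6 nmol monomaleimido nanogold (1 h, room temperature) and freed of peptide by 10 kDa cut-off. K19 fibers (100 μM K19, 25 μM heparin, overnight at 37°C, pH 7.4) were sonicated and washed. 10 nM conjugate or control was incubated 1 h with 1.67 μM fibers (by monomer) in 25 mM MOPS pH 7.2, then gold-enhanced for EM. Fiber-bound particles were counted blind as end or side.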

ends of K19 fibers = assay: Nanogold localization to fiber ends, electron microscopy blind counting; format: binding, human; conditions: for nanogold at fiber ends, significance vs nanogold alone: z-test versus unconjugated nanogold
Outline: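 Cys-GGG-extended D-peptides were coupled to monomaleimido nanogold for 1 h at room temperature, and unbound peptide was removed by 10-kDa filtration. Conjugate (10 nM) was incubated 1 h with sonicated, heparin-free K19 fibers (1.67 μM by monomer) in 25 mM MOPS pH 7.2. Gold was enlarged with Goldenhance before EM. Particles within a 15 nm cutoff were scored as end- or side-bound by a blinded microscopist.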

tau K19 [1] = assay: Tau K19 inhibition assay; format: biochemical, human; conditions: equimolar ratio with K19; 50 μM K19, pH 7.4, 37°C, quiescent
Outline: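 K19 was expressed in E. coli BL21(DE3) with 1 mM IPTG and purified by boiling and cation exchange. Reactions held 50 μM K19 in 250 mM sodium phosphate pH 7.4 with 1 mM DTT, 12.5 μM heparin (6000 MW) and 10 μM ThS. Peptide was added from a 0.5 mM stock. Plates were read every 15 min (ex 440/em 510) at 37°C, quiescent, with 2 s shaking before reads. At least 3 replicates; lag time is the mean threshold-crossing time ± SD.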

VQIVYK = VQIVYK inhibition assay; format: biochemical; conditions: 25 mM MOPS pH 7.2, 100 μM ThS, room temperature; for VQIVYK fibrillation inhibition, equimolar peptide: equimolar ratio with VQIVYK
soluble VQIVYK = assay: 1H NMR binding to soluble VQIVYK; conditions: even at 70-fold molar excess of soluble VQIVYK, pH 5.0, 283 K
tau K12 = assay: Tau K12 inhibition assay, un-seeded; format: biochemical, human; conditions: 50 μM K12, pH 7.4, 37°C
tau K19 [2] = assay: Electron microscopy of K19 fibrillation; format: biochemical, human; conditions: incubation with peptide; negative stain, 1% uranyl acetate
Outline: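 Recombinant K19 (E. coli BL21(DE3); boiled lysate, cation exchange) was incubated at 50 μM with peptide. Buffer was 250 mM sodium phosphate pH 7.4 with 1 mM DTT, 12.5 μM heparin and 10 μM ThS, held quiescent at 37°C. Samples were spotted on glow-discharged carbon/formvar copper grids for 3 min, rinsed with water, stained with 1% uranyl acetate for 90 s, and imaged by TEM.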

amyloid beta(1-42) = assay: Amyloid beta fibrillation assay; format: biochemical; conditions: 11.5 μM Aβ1-42, 11.5 μM D-TLKIVW, 10 μM ThT, 100 mM Bicine pH 9.1, 37°C, 4 replicates
Outline: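 Aβ1-42 was diluted to 0.2 mg/ml in 50 mM NH4OH and 0.2 μm filtered. Final mix: 11.5 μM Aβ1-42, 10 μM ThT, 23 mM NH4OH, 100 mM Bicine pH 9.1, with or without 11.5 μM test D-peptide. Four replicates were run at 37°C with continuous 960 rpm shaking (1 mm diameter), reading ThT every minute at Ex 444/Em 482.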

VQIVYK fibers = assay: 1H NMR binding to VQIVYK fibers
tau fiber elongation = tau fiber elongation (Homo sapiens, UniProt P10636); assay: Tau fibrillation kinetic analysis; format: biochemical; conditions: increasing concentrations of inhibitor peptide
tau fiber elongation, sequence (P10636 186-283 isoform P10636-2 limits assumed): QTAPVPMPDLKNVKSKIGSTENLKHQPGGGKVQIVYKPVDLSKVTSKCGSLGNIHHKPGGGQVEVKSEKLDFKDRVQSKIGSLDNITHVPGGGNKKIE
Outline: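 Nucleation (k1) and propagation (k2) rates were fitted from the ThS fibrillation traces of the tau construct assays. The fit used the Finke-Watzky 2-step form, with plateau values fixed first and the remaining parameters fitted by non-linear least-squares regression.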

[3] = system: tau segment VQIVYK, and the K12 and K19 tau constructs; assay: Fibrillation of tau segment VQIVYK and tau constructs K12 and K19; format: biochemical, human
Outline: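 Un-seeded ThS fibrillation with peptides at specified molar ratios. For K12/K19: 50 μM protein, 250 mM phosphate pH 7.4, 1 mM DTT, 12.5 μM heparin, 10 μM ThS, 37°C; K12 shaken at 900 rpm, K19 quiescent; read every 15 min (ex 440/em 510). For VQIVYK: 25 mM MOPS pH 7.2 with PTFE beads, room temperature, read every 2 min. At least 3 replicates; lag time is the mean time to cross a threshold.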

[4] = system: HIV-1 infection of TZM-bl cells; assay: Effect of WW61, GIHKQK and PYKLWN on HIV-1 infection; format: cell-based; conditions: 150, 30, 6, 1.2 and 0 μg/ml during preincubation with virus
[5] = system: HIV-1 infection of TZM-bl cells; assay: Effect of WW61 on poly-lysine mediated enhancement of HIV-1 infection; format: cell-based; conditions: poly-lysine/WW61 100, 20, 4, 0.8, 0.16, 0.032, 0.064 and 0 μg/ml during preincubation with virus
Outline: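 The HIV-1 CCR5-tropic molecular clone came from 293T transfection, with p24 by ELISA. Poly-lysine was mixed 1:1 with test compound. 5-fold dilutions (100, 20, 4, 0.8, 0.16, 0.032, […], 0 μg/ml) were preincubated with an equal volume of virus for 5 min at room temperature. Of each, 20 μl went onto 180 μl TZM-bl cells (LTR-lacZ). β-galactosidase in lysates was read 2 days later by luminescence (RLU/s).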

[6] = target: T1, tau VQIVYK segment fibers (Homo sapiens); assay: NMR
T1 chain: VQIVYK

## CGGG-(D)-LKTWIV [nanogold-D-LKTWIV]
K19 fibers
  nanogold bound to fibers, significance vs nanogold alone: does not differ significantly from nanogold alone
Ends of K19 fibers
  nanogold at fiber ends, significance vs nanogold alone: does not differ significantly from nanogold alone

## CGGG-(D)-TLKIVW [nanogold-D-TLKIVW]
K19 fibers
  nanogold bound to fibers, significance vs nanogold alone: significantly different from nanogold alone
Ends of K19 fibers; n = 86, 10 nM conjugate, 1.67 μM K19 fibers, pH 7.2, 1 hour
  number of fiber-bound nanogold particles localizing to fiber ends (xend), n = 86: 49
Ends of K19 fibers
  nanogold at fiber ends, significance vs nanogold alone: significantly different from nanogold alone

## D-LKTWIV
Tau K19 [1]
  K19 fibrillation inhibition, equimolar peptide: little inhibitory effect
VQIVYK
  VQIVYK fibrillation inhibition, equimolar peptide: little inhibitory effect
Soluble VQIVYK
  change in indole proton chemical shift with soluble VQIVYK: Only a slight change in the chemical shifts

## D-TIKWVL
Tau K19 [1]
  K19 fibrillation inhibition, equimolar peptide: little inhibitory effect
VQIVYK
  VQIVYK fibrillation inhibition, equimolar peptide: little inhibitory effect

## D-TIWKVL
Tau K19 [1]
  K19 fibrillation inhibition, equimolar peptide: little inhibitory effect
VQIVYK
  VQIVYK fibrillation inhibition, equimolar peptide: little inhibitory effect

## D-TLKIVW
Tau K12; five-fold molar excess, some experimental replicates
  delay of K12 fibrillation, five-fold molar excess: more than two weeks in some experimental replicates
Tau K12; sub-equimolar concentration relative to K12
  K12 fiber formation delay, sub-equimolar peptide: delays fiber formation even at sub-equimolar concentration
VQIVYK; sub-equimolar concentration relative to VQIVYK
  VQIVYK fiber formation delay, sub-equimolar peptide: delays fiber formation even at sub-equimolar concentration
Tau K19 [2]
  K19 fibrillation by electron microscopy: prevents K19 fibrillation
Amyloid beta(1-42)
  block of amyloid beta fibrillation: unable to block the fibrillation of amyloid beta
VQIVYK fibers; 1H NMR, 500 MHz, fibers containing 0 to 1500 μM VQIVYK monomers
  estimated affinity constant for fibers: low micromolar range
VQIVYK fibers; from apparent Kd of 2 μM, VQIVYK fibers
  standard free binding energy (ΔGbinding): ~ 7.4 kcal/mol and 7.4 kcal/mol
Soluble VQIVYK
  change in indole proton chemical shift with soluble VQIVYK: Only a slight change in the chemical shifts
Tau fiber elongation
  fiber elongation rate: fiber elongation rate decreases in the presence of increasing concentrations of inhibitor peptide
[3]; un-seeded reactions
  lag time in un-seeded reactions: large increase in lag time

## H-[W-H-K-chAla-W-hydroxyTic]-OH [WW61]
[4]
  effect on HIV infectivity in the absence of SEVI: does not affect HIV infectivity
[5]
  effect on poly-lysine mediated HIV infectivity: no inhibitory effect on poly-lysine mediated HIV infectivity

## L-TLKIVW
[3]; diastereomer compared with D-TLKIVW, ThS fluorescence
  effectiveness of diastereomer relative to D-TLKIVW: less effective than D-TLKIVW

B1: D-TLKIVW (peptide)
chain: [dT][dL][dK][dI][dV][dW]
[6]
  Kd: ~2 µM
